pEC50, pIC50: −log10 of the molar value.
Experiments:
[1] = Half life in human plasma at 1 uM by HPLC-MS/MS method; format: ADME, cell-free
How it was run: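 Human plasma preincubated 10 min with pH 7.4 phosphate buffer at 37 °C. Compound added at final 1 μM and sampled at 0, 0.5, 1, 1.5 and 2 h into acetonitrile. Centrifuged and analysed by HPLC-MS/MS. t1/2 is the mean of two experiments.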

[2] = Selectivity index, ratio of CC50 for HEL cells to EC50 for thymidine kinase expressing Varicella-Zoster virus Oka; format: toxicity; conditions: human, read-out: Ratio CC50/EC50
How it was run: (§1)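 HEL fibroblast monolayers inoculated with 100 CCID50 HCMV (AD-169, Davis) or 20 PFU VZV (TK+ Oka, TK− 07-1). Adsorbed 1–2 h, inoculum removed, then incubated with compound dilutions. HCMV cytopathicity or VZV plaques scored once untreated infected controls reached completion. EC50 is 50% reduction. SI is CC50/EC50, and the potency ratio is the ratio of EC50s.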

[3] = test system: Human immunodeficiency virus 1; assay: Antiviral activity against CXCR4-tropic HIV-1 NL4-3 infected in human MT4 cells assessed as inhibition of virus-induced cytopathic effect after 6 days by XTT dye based assay; format: functional, cell-based; conditions: Human immunodeficiency virus 1, NL4-3, MT4, 144 h
How it was run: (§2)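 MT-4 cells, 1 × 10^4 per well, given compound dilutions and wild-type NL4-3 or K65R NL4-3. Virus titred to give 85–95% cell killing at day 6. Incubated 6 days at 37 °C, 5% CO2. Viability read by XTT at 450/650 nm. EC50 from CPE reduction and toxicity from uninfected drug wells, by four-parameter fit. Fold change is K65R EC50 over wild-type EC50.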

[4] = Selectivity index, ratio of CC50 for human PHA-stimulated PBMC to IC50 for CXCR4-tropic HIV-1 NL4-3 infected in human PHA-stimulated PBMC
[5] = Cytotoxic activity against HEL cells assessed as reduction in cell proliferation after 3 days by coulter counting method; format: cell-based; conditions: human
How it was run: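 HEL cells seeded at 5 × 10^3/well, grown 24 h, then given compound for 3 days at 37 °C. Cell number counted by Coulter counter. CC50 is 50% reduction of proliferation relative to untreated controls, read from graphic plots.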

[6] = test system: Human immunodeficiency virus 1; assay: Antiviral activity against tenofovir-resistant CXCR4-tropic HIV-1 NL4-3 harboring reverse transcriptase K65R mutant infected in human MT4 cells assessed as inhibition of viral replication inhibition of virus-induced cytopathic effect after 6 days by XTT dye based assay; format: functional, cell-based; conditions: Human immunodeficiency virus 1, NL4-3, MT4, 144 h; how it was run: as §2
[7] = Half life in human liver microsomes at 0.1 uM in presence of NADPH by HPLC-MS/MS method; format: ADME, microsome
How it was run: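 Pooled human liver microsomes preincubated 10 min at 37 °C with an NADPH-regenerating system (1 mM NADP, 5 mM G6P, G6PDH) in pH 7.4 phosphate with 3 mM MgCl2 and 1 mM EDTA. Compound added at final 0.1 μM and sampled at 0–60 min into acetonitrile/methanol. Analysed by HPLC-MS/MS, mean of two experiments.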

[8] = test system: Human immunodeficiency virus 1; assay: Antiviral activity against CCR5 tropic HIV1 BaL infected in human PHA-stimulated PBMC assessed as inhibition of viral replication by measuring reduction in p24 antigen production preincubated with cells for 30 mins followed by viral infection measured on day 10 post infection in presence of IL-2 by ELISA; format: functional; conditions: Human immunodeficiency virus 1, BaL
How it was run: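 PBMCs stimulated with 2 μg/mL PHA for 3 days at 37 °C, then 5 × 10^5 cells/ml preincubated 30 min at 37 °C with serial compound dilutions plus 2 ng/mL IL-2. Infected with 1500 pg/well HIV-1 BaL or 500 pg/well other isolates. IL-2 re-added on days 3 and 6. Supernatant p24 Ag measured by ELISA at day 10. EC50 is 50% inhibition of replication.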

[9] = test system: Human immunodeficiency virus 1; assay: Antiviral activity against CCR5 tropic HIV1 BaL infected in human TZM-bl cells assessed as inhibition of virus-induced cytopathic effect preincubated with cells for 30 mins followed by viral infection measured after 48 hrs in presence of p-24 HIV-1 Ag by luciferase reporter gene assay; format: functional, cell-based; conditions: Human immunodeficiency virus 1, BaL
How it was run: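 TZM-bl cells, 1 × 10^4 per well in DMEM with 10% FBS and 10 mM […], incubated 30 min at 37 °C with compound. Then HIV-1 NL4.3 (X4) or BaL (R5) added at 100 pg p24 Ag per well. After 48 h, cells lysed with luciferase substrate. Tat-induced luminescence read after 10 min dark incubation as a measure of replication.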

[10] = Cytotoxicity against human MT4 cells assessed as reduction in cell viability after 6 days by XTT tetrazolium dye-based assay; how it was run: as §2
[11] = test system: Human immunodeficiency virus 1; assay: Selectivity ratio of EC50 for tenofovir-resistant CXCR4-tropic HIV-1 NL4-3 harboring reverse transcriptase K65R mutant infected in human MT4 cells to EC50 for CXCR4-tropic HIV-1 NL4-3 infected in human MT4 cells; format: functional; how it was run: as §2
Human alphaherpesvirus 3 = assay: Antiviral activity against thymidine kinase deficient Varicella-Zoster virus 07-1 infected in HEL cells assessed as inhibition of plaque formation; format: functional, cell-based; conditions: Human alphaherpesvirus 3, 07-1, HEL; how it was run: as §1
[12] = Stability of the compound in phosphate buffer of pH 8 at 1 mg after 14 hrs by 31P NMR spectroscopy; format: physicochemical; conditions: read-out: Stability
How it was run: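 1 mg compound in 0.2 mL acetone-d6 plus 0.3 mL pH 8 buffer (0.1 M Na2HPO4 adjusted with 0.1 M HCl). In situ 31P NMR (202 MHz) at 37 °C, spectra every 30 min over 14 h.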

[13] = Selectivity index, ratio of CC50 for human TZM-bl cells to EC50 for CCR5 tropic HIV1 BaL infected in human TZM-bl cells; format: toxicity, cell-based; conditions: read-out: Ratio CC50/EC50
Hepatitis B virus = assay: Antiviral activity against HBV ayw1 infected in human HepG2(2.2.15) cells assessed as reduction in viral replication by measuring extracellular viral DNA copy number after 6 days by real-time qPCR method; format: functional, cell-based; conditions: ayw1, HepG2 2.2.15, 144 h
How it was run: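 HepG2.2.15 cells (two copies of HBV ayw1 genome), 1.5 × 10^4/well in DMEM with 2% FBS and 380 μg/mL G418. After 16–24 h, compound added in triplicate, medium with compound renewed at day 3. Supernatant collected at day 6, Pronase-treated, and extracellular HBV DNA measured by TaqMan qPCR (precore/core) against an HBV DNA standard curve. EC50/EC90 derived; CC50 by MTS uptake.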

## CCCCCOC(=O)C[C@H](NP(=O)(CO[C@H](CF)Cn1cnc2c(N)ncnc21)Oc1ccccc1)C(=O)OCCCCC (stereo partly specified)
[1]
  half-life at 1 µM: 89 min
[2]
  selectivity ratio: 39
[3]
  pEC50: 7.52
[4]
  Ratio CC50/IC50: >827
[5]
  CC50 at 72 h: 1960 nM
[6]
  pEC50: 6.77
[7]
  half-life at 0.1 µM: 2 min
[8]
  pIC50: 7.66
[9]
  pEC50: 8.40
[10]
  CC50 at 144 h: > 1000 nM
[11]
  Ratio EC50: 5.7
Human alphaherpesvirus 3
  pEC50: 7.24
[12]
  remaining at 14 h: 58%
[13]
  selectivity ratio: 7910
Hepatitis B virus
  pEC50: 8.00
  EC90: 1970 nM
